Results as given in ChEMBL document CHEMBL4765404, “Identification of benzofused five-membered sultams, potent dual NOD1/NOD2 antagonists in vitro and in vivo” (Eur J Med Chem, 2020).
pIC50: −log10 of the molar value.

Target: T1, Nucleotide-binding oligomerization domain-containing protein 2 (Homo sapiens, UniProt Q9HC29)
Experiment: Antagonist activity at human NOD2 in HEK-Blue hNOD2 cells assessed as secreted alkaline phosphatase reporter activity preincubated for 3 hrs followed by stimulated with MDP for 20 hrs by Spectrophotometer method
Type: cell-based
Conditions: not given

T1 sequence (Q9HC29 whole entry, the tested form may be a part): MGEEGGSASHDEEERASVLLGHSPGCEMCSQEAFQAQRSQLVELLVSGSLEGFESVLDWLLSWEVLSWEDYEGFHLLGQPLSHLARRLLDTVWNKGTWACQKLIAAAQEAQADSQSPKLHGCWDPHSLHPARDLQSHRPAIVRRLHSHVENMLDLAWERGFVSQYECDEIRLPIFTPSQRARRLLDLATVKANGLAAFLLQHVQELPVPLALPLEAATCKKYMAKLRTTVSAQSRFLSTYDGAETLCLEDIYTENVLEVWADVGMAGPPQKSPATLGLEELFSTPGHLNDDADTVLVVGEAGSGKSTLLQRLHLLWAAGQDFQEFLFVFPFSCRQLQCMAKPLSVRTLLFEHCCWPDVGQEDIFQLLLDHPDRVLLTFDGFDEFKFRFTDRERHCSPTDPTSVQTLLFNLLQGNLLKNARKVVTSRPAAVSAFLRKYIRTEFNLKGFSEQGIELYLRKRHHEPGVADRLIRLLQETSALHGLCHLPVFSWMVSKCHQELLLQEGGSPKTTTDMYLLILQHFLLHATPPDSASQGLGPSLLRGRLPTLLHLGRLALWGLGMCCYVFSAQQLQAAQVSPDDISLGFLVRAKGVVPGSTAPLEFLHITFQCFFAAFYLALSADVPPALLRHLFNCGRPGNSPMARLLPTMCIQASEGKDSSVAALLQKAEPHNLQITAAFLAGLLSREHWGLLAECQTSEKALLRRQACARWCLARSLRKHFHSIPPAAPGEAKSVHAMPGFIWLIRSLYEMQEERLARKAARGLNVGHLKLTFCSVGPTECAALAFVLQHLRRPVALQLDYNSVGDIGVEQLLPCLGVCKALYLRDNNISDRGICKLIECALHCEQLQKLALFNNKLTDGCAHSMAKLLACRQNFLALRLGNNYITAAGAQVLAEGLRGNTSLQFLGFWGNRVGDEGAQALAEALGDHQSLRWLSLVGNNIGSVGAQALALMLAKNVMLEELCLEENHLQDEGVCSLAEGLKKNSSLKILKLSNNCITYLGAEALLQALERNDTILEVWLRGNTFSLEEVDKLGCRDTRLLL

| SMILES | pIC50 |
| --- | --- |
| CCCCOC(=O)CC1c2ccc(Cl)c(C)c2S(=O)(=O)N1C(=O)c1ccc(C(F)(F)F)cc1 (stereo not drawn) | 5.01 |
| CCCCc1nnc(CC2c3cccc(C)c3S(=O)(=O)N2C(=O)c2cccc(C(F)(F)F)c2)o1 (stereo not drawn) | 5.33 |
| CCCCOC(=O)CC1c2cc(C)cc(C)c2S(=O)(=O)N1C(=O)c1ccc(C(F)(F)F)cc1 (stereo not drawn) | 5.73 |
| CCCCOC(=O)CC1c2cccc(C)c2S(=O)(=O)N1C(=O)c1ccccc1C(F)(F)F (stereo not drawn) | 6.32 |
| CCCCOC(=O)CC1c2cccc(C)c2S(=O)(=O)N1C(=O)c1ccc(Cl)cc1 (stereo not drawn) | 5.76 |
| CCCCOC(=O)CC1c2cccc(C)c2S(=O)(=O)N1C(=O)c1cccc(C(F)(F)F)c1 (stereo not drawn) | 6.03 |
| CCCCOC(=O)CC1c2cccc(C)c2S(=O)(=O)N1C(=O)c1ccc(C#N)cc1 (stereo not drawn) | 5.26 |
| CCCCOC(=O)CC1c2cc(F)cc(C)c2S(=O)(=O)N1C(=O)c1ccc(C(F)(F)F)cc1 (stereo not drawn) | 5.17 |
| CCCCOC(=O)CC1c2cc(OC)cc(OC)c2S(=O)(=O)N1C(=O)c1ccc(C(F)(F)F)cc1 (stereo not drawn) | 5.40 |
| Cc1cccc2c1S(=O)(=O)N(C(=O)c1ccc(C(F)(F)F)cc1)C2CC(=O)OC(C)(C)C (stereo not drawn) | 5.33 |
| CCCCOC(=O)CC1c2cccc(Cl)c2S(=O)(=O)N1C(=O)c1ccc(C(F)(F)F)cc1 (stereo not drawn) | 5.86 |
| CCCCOC(=O)CC1c2cccc(C)c2C(=O)N1C(=O)c1ccc(C(F)(F)F)cc1 (stereo not drawn) | 5.63 |

Other lines, results leading:

| pIC50 | SMILES |
| --- | --- |
| 5.15 | CCCCOC(=O)CC1c2c(OC)ccc(OC)c2S(=O)(=O)N1C(=O)c1ccc(C(F)(F)F)cc1 (stereo not drawn) |
| 5.93 | CCCCOC(=O)CC1c2cccc(C)c2S(=O)(=O)N1C(=O)c1ccc(C(F)(F)F)cc1 (stereo not drawn) |
| 5.37 | CCCCOC(=O)CC1c2cccc(C(=O)OCCCC)c2S(=O)(=O)N1C(=O)c1ccc(C(F)(F)F)cc1 (stereo not drawn) |
| 5.39 | CCCCOC(=O)CC1c2c(F)ccc(C)c2S(=O)(=O)N1C(=O)c1ccc(C(F)(F)F)cc1 (stereo not drawn) |
| 5.24 | CCCCc1noc(CC2c3cccc(C)c3S(=O)(=O)N2C(=O)c2cccc(C(F)(F)F)c2)n1 (stereo not drawn) |
| 5.45 | COC(=O)CC1c2cccc(C)c2S(=O)(=O)N1C(=O)c1ccc(C(F)(F)F)cc1 (stereo not drawn) |

System: not listed separately
Experiment: Cytotoxicity against human HEK-Blue hNOD1 cells assessed as cell viability measured by SRB assay
Type: cell-based
Conditions: not given
Summary of the method: (§1)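 Run on the same HEK-Blue hNOD1 (C12-iE-DAP 50 ng/mL) or hNOD2 (MDP 100 ng/mL) wells after SEAP readout, following 3 h compound plus 20 h stimulation. Cells fixed in 80% TCA, 4 °C, 1 h; SRB in 1% acetic acid, 10 min; washed, dried; dye dissolved in 10 mM Tris base; A515. Growth inhibition = (C−T)/C × 100, n = 3.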

| SMILES | Activity |
| --- | --- |
| CCCCOC(=O)CC1c2cccc(C)c2S(=O)(=O)N1C(=O)c1cccc(C(F)(F)F)c1 (stereo not drawn) | Non-Toxic |

Target: T1, Nucleotide-binding oligomerization domain-containing protein 2
Experiment: Antagonist activity at human NOD2 in HEK-Blue hNOD2 cells assessed as reduction in secreted alkaline phosphatase reporter activity at 10 uM preincubated for 3 hrs followed by stimulated with MDP for 20 hrs by Spectrophotometer method
Type: cell-based
Conditions: not given

| SMILES | inhibition [%] |
| --- | --- |
| CCCCOC(=O)CC1c2cccc(C)c2S(=O)(=O)N1/C=C\C(=O)OCC (stereo not drawn) | 20.6 |
| CCCCOC(=O)CC1c2cccc(C)c2S(=O)(=O)N1CC (stereo not drawn) | -1 |
| CCCCOC(=O)CC1c2cccc(C)c2S(=O)(=O)N1C(=O)OC (stereo not drawn) | -0.67 |
| Cc1cccc2c1S(=O)(=O)N(C(=O)c1ccc(C(F)(F)F)cc1)C2CC(=O)O (stereo not drawn) | 10.3 |
| CCCCOC(=O)CC1c2cccc(C)c2S(=O)(=O)N1C(=O)c1ccccc1 (stereo not drawn) | 24.3 |
| CCCCOC(=O)/C=C1\c2cccc(C)c2S(=O)(=O)N1C(=O)c1ccc(C(F)(F)F)cc1 | 54.4 |
| CCCCOC(=O)CC1c2cccc(C)c2S(=O)(=O)N1CC(=O)c1ccc(C(F)(F)F)cc1 (stereo not drawn) | 7.2 |
| Cc1cccc2c1S(=O)(=O)N(C(=O)c1ccc(C(F)(F)F)cc1)C2CC(N)=O (stereo not drawn) | -9.14 |
| C=CCN1C(CC(=O)OCCCC)c2cccc(C)c2S1(=O)=O (stereo not drawn) | 5.52 |
| CCCCNC(=O)CC1c2cccc(C)c2S(=O)(=O)N1C(=O)c1ccc(C(F)(F)F)cc1 (stereo not drawn) | 17.7 |
| CCCCOC(=O)CC1c2cccc(C)c2S(=O)(=O)N1C(=O)c1ccco1 (stereo not drawn) | 1.83 |
| CCCCOC(=O)CC1c2cccc(C)c2S(=O)(=O)N1CCCC (stereo not drawn) | 9.07 |

Next, values leading:

| inhibition [%] | SMILES |
| --- | --- |
| 31.4 | CCCCOC(=O)/C=C/c1cc(C)cc2c1S(=O)(=O)N(C(=O)c1ccc(C(F)(F)F)cc1)C2CC(=O)OCCCC (stereo not drawn) |
| 35 | CCCCOC(=O)CC1c2cccc(C)c2S(=O)(=O)N1C(=O)/C=C/c1ccc(Cl)cc1 (stereo not drawn) |
| 30.3 | Cc1cccc2c1S(=O)(=O)N(C(=O)c1ccc(C(F)(F)F)cc1)C2CC(=O)Nc1ccccc1 (stereo not drawn) |
| 6.59 | CCCCOC(=O)CC1c2cccc(C)c2S(=O)(=O)N1C(C)=O (stereo not drawn) |
| 5.29 | CCCCOC(=O)CC1c2cccc(C)c2S(=O)(=O)N1S(C)(=O)=O (stereo not drawn) |
| 4.63 | CCCCOC(=O)CC1c2cccc(C)c2S(=O)(=O)N1C (stereo not drawn) |

Same assay, conditions: filed as antagonist

| SMILES | inhibition [%] |
| --- | --- |
| CCCCOCCC1c2cccc(C)c2S(=O)(=O)N1C(=O)c1ccc(C(F)(F)F)cc1 (stereo not drawn) | 45.9 |
| CCCCOC(=O)CC1c2cccc(C)c2S(=O)(=O)N1Cc1ccccc1 (stereo not drawn) | 41.4 |
| CCCCOC(=O)CC1c2cccc(C)c2S(=O)(=O)N1Cc1ccc(C(F)(F)F)cc1 (stereo not drawn) | 42.5 |

Other lines, results leading:

| inhibition [%] | SMILES |
| --- | --- |
| 60 | CCCCOC(=O)CC1c2cccc(C)c2S(=O)(=O)N1NC(=O)c1ccc(C(F)(F)F)cc1 (stereo not drawn) |
| 55.5 | CCCCOC(=O)CC1c2cccc(C)c2S(=O)(=O)N1C(=O)c1ccc(C)cc1 (stereo not drawn) |

System: not listed separately
Experiment: Cytotoxicity against human HEK-Blue hNOD2 cells assessed as cell viability measured by SRB assay
Type: cell-based
Conditions: not given
Summary of the method: as §1

| SMILES | Activity |
| --- | --- |
| CCCCOC(=O)CC1c2cccc(C)c2S(=O)(=O)N1C(=O)c1cccc(C(F)(F)F)c1 (stereo not drawn) | Non-Toxic |
